Assay outcomes deposited in PubChem by The Scripps Research Institute Molecular Screening Center.
In the library only some 2% were active in any assay of this set; here they are far more common.
HSP90 inh: blocks HSP90-mediated luciferase refolding in reticulocyte lysate. Rabbit reticulocyte lysate, luciferase refolding luminescence, 3 h. 290,000 tested, 0.91% active. inhibition, % at 5.6 µM;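 active = inhibition above the screen-wide mean plus 3 SD, computed separately per campaign, cut at about 16% in these data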;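 also: inhibitors lower the luminescence because luciferase stays unfolded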
STAT3 inh-1: reduces IL-6 driven STAT3 reporter signal. U3A cells, IL-6 STAT3-luciferase reporter, luminescence; host cell line lacks STAT1. inhibition, % at 5.5 µM. 190,000 tested, 0.89% active. AID 862;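 active = inhibition above the mean inhibition across all screened compounds plus 3 SD, cut at about 44% in these data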
STAT3 activator: activators of IL-6 induced STAT3 signaling | U3A cells, IL-6 STAT3-luciferase reporter, luminescence; 100% = signal with IL-6 EC80 alone | activation (% of control), % at 5.6 µM | 190,000 tested, 0.91% active;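 active = activation above the screen-wide mean of compound activation plus 3 SD, cut at about 130% in these data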
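System – human U3A cells carrying STAT3-luciferase construct · Probe or stimulus – Interleukin-6, 33 ng/mL · Schedule – compound 1 h, then IL-6 6 h at 37 °C · Signal – luminescence from STAT3-driven luciferase reporter · Evaluation – percent of IL-6-only median luminescence · Benchmarks – IL-6-only high control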
STAT1 inh: STAT1 signaling inhibition; NIH 3T3 STAT1-luciferase reporter, IFN-gamma, luminescence; inhibition, % at 5.5 µM; 200,000 tested, 0.35% active; AID 920;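 active = inhibition above a set limit, the mean inhibition across all tested compounds plus 3 SD, cut at about 34% in these data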
STAT3 inh-2: confirmation of STAT3 signaling inhibitors; inhibition, % at 5.7 µM; shares compounds with STAT3 inh-1; AID 1265; U3A cells, IL-6 STAT3 luciferase reporter, luminescence; cell line lacks STAT1; 1,200 tested, 45% active;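 active = inhibition above the hit cutoff computed for the primary STAT3 screen, cut at about 44% in these data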
NFkB inh 2: counter-screen for STAT3 inhibitors: NF-kappaB inhibition. shares compounds with STAT3 inh-1. AID 1308. inhibition, % at 5.7 µM. 1,200 tested, 36% active. HEK293T NF-kB luciferase reporter, TNF-alpha induced;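 active = inhibition above the mean of solvent-only control wells plus 3 SD, cutoff set per campaign, cut at about 13% in these data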
STAT1 inh 2: STAT1 inhibition in STAT3 inhibitor counter-screen. shares compounds with STAT3 inh-1. NIH 3T3 STAT1-luciferase reporter, IFN-gamma induced, luminescence. inhibition, % at 5.7 µM. 1,200 tested, 27% active. AID 1317;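 active = inhibition above the mean plus 3 SD of solvent-only control wells, limit set per screening run, cut at about 16% in these data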
Of the large screens only hits and unclear results are named; the others gave an inactive call (follow-up assays come after a bar, where shown).

CCOc1ccc(NC(=O)c2cccc(OC(=S)N3CCOCC3)c2)cc1	none
O=C(Nc1nc(-c2ccc(S(=O)(=O)N3CCOCC3)cc2)cs1)c1ccccc1	STAT3 inh-1 49.8 | STAT3 inh-2 44.1 | NFkB inh 2 18.0 | STAT1 inh 2 23.9
CS(=O)(=O)N1CCc2cc(-c3csc(NC(=O)Cc4ccccc4)n3)ccc21	STAT3 inh-1 53.2 | STAT3 inh-2 46.4 | NFkB inh 2 inactive | STAT1 inh 2 inactive
O=C(CCCN1C(=O)S/C(=C\c2ccccc2)C1=O)NNC(=O)c1ccccc1O	STAT3 inh-1 63.7 | STAT3 inh-2 56.5 | NFkB inh 2 35.3 | STAT1 inh 2 inactive
CCOc1ccccc1N(C)S(=O)(=O)c1ccc2c(c1)CCN2C(=O)CCC(=O)O	none (no result: STAT3 inh-1, STAT3 activator, STAT1 inh)
CCn1cc([N+](=O)[O-])c(C(=O)Nc2nc(-c3ccc(C)cc3)c(C)s2)n1	STAT3 inh-1 55.6 | STAT3 inh-2 inactive | NFkB inh 2 inactive | STAT1 inh 2 inactive
CC(=O)c1ccc(OCCCC(=O)Nc2cccc(-c3nn[nH]n3)c2)cc1	none (no result: STAT3 inh-1, STAT3 activator, STAT1 inh)
Clc1ccccc1-c1nnc(-c2ccc3c(c2)OCO3)o1	STAT3 inh-1 44.4 | STAT3 inh-2 inactive | NFkB inh 2 inactive | STAT1 inh 2 inactive
O=C(/C=C/Nc1ccc(F)cc1)c1cccs1	STAT3 inh-1 51.3 | STAT3 inh-2 inactive | NFkB inh 2 inactive | STAT1 inh 2 inactive
Cn1c(SCC(=O)Nc2ccccc2)nc2ccccc2c1=O	none (no result: STAT3 inh-1, STAT3 activator, STAT1 inh)
Cc1cc(-n2c(C)cc(C(=O)CSc3ncnc4ccccc34)c2C)no1	STAT3 inh-1 75.0 | STAT3 inh-2 75.1 | NFkB inh 2 24.7 | STAT1 inh 2 23.2
COc1ccc(CNC(=O)CNC(=O)CNS(=O)(=O)c2ccc(C)c(C)c2)cc1	none (no result: STAT3 inh-1, STAT3 activator, STAT1 inh)
Cc1ccc(CNC(=O)c2cc3c(C)nc4ccccc4c3o2)cc1	STAT3 inh-1 54.5 | STAT3 inh-2 inactive | NFkB inh 2 inactive | STAT1 inh 2 23.6
c1ccc(-c2noc(-c3ccc4ccccc4c3)n2)cc1	STAT3 inh-1 56.7 | STAT3 inh-2 inactive | NFkB inh 2 inactive | STAT1 inh 2 inactive
CCOc1ccc(/C=N/NC(=O)c2[nH]ncc2Br)c(O)c1	STAT3 inh-1 48.4 | STAT3 inh-2 inactive | NFkB inh 2 inactive | STAT1 inh 2 inactive
CN(Cc1cccnc1)C(=O)CCCc1c[nH]c2ccccc12	none (no result: STAT3 inh-1, STAT3 activator, STAT1 inh)
Cc1ccc2c(c1)NC(=O)C(CC(=O)Nc1ccc(Br)c(C)c1)O2 (configuration not stated)	none (no result: STAT3 inh-1, STAT3 activator, STAT1 inh)
c1ccc2c(c1)[nH]c1c(N3CCN(C4CCCCC4)CC3)ncnc12	none
Cc1ccc(C(=O)N2CC(C)CC(C)C2)cc1NC1=NC2CS(=O)(=O)CC2S1 (configuration not stated)	none (no result: STAT3 inh-1, STAT3 activator, STAT1 inh)
CCC(CO)Nc1ncnc2c1cnn2-c1ccc(OC)cc1 (configuration not stated)	none
C=CCN1C(=S)CC(c2ccccc2)=Nc2ccccc21	none (no result: STAT3 inh-1, STAT3 activator, STAT1 inh)
CC1CN(C(=O)c2ccc(COc3ccccc3Br)o2)CC(C)O1 (configuration not stated)	none
COc1ccc(C)cc1N(C(=O)c1ccco1)C(C(=O)NC1CCCC1)c1ccc(N2CCOCC2)cc1 (configuration not stated)	none (no result: STAT3 inh-1, STAT3 activator, STAT1 inh)
CCc1ccc(CN2CCN(C(=O)c3cccc(OC)c3OC)CC2)cc1	STAT3 inh-1 59.7 | STAT3 inh-2 inactive | NFkB inh 2 inactive | STAT1 inh 2 inactive
c1ccc(-c2noc(-c3ccc4c(c3)OCO4)n2)cc1	STAT3 inh-1 66.3 | STAT3 inh-2 inactive | NFkB inh 2 inactive | STAT1 inh 2 inactive
Cc1cccc2cc3c(N)c(C#N)sc3nc12	STAT3 inh-1 50.2 | STAT3 inh-2 inactive | NFkB inh 2 inactive | STAT1 inh 2 inactive
CCOC(=O)c1cnc2oc3ccccc3n2c1=O	none (no result: STAT3 inh-1, STAT3 activator, STAT1 inh)
CC1Cc2cc(-c3csc(NC(=O)Cc4cccs4)n3)ccc2N1S(C)(=O)=O (configuration not stated)	STAT3 inh-1 78.9 | STAT3 inh-2 78.9 | NFkB inh 2 28.9 | STAT1 inh 2 inactive
COc1ccc(CN(C)Cc2nc(Cc3cccc(F)c3)no2)c2cccnc12	STAT3 inh-1 61.2 | STAT3 inh-2 62.2 | NFkB inh 2 18.8 | STAT1 inh 2 26.2
Cc1sc(NC(=O)c2sc3nc4c(C)cccc4cc3c2N)c(C#N)c1C	none
Cc1cccc(C(=O)Nc2sc(C)c(-c3ccccc3)c2C#N)c1	none
Cc1cc(C(=O)OCC(=O)Nc2cccc(S(=O)(=O)N(C)C)c2)c(C)o1	none (no result: STAT3 inh-1, STAT3 activator, STAT1 inh)
O=C(Nc1nsc(-c2ccccc2)n1)c1cccs1	STAT3 inh-1 45.2 | STAT3 inh-2 inactive | NFkB inh 2 inactive | STAT1 inh 2 inactive
Cc1ccc(OCCC(=O)OCC(=O)Nc2ccccc2)cc1	none (no result: STAT3 inh-1, STAT3 activator, STAT1 inh)
COc1ccc(C(=O)c2ccccc2)c2c(O)ccc(C(=O)c3ccccc3)c12	STAT3 inh-1 65.2 | STAT3 inh-2 61.6 | NFkB inh 2 15.6 | STAT1 inh 2 inactive
C/C(=N\Nc1cccc2cccnc12)c1ccccc1O	none
Cc1ccc(-c2csc(NC(=O)C3CCN(S(=O)(=O)c4cccs4)CC3)n2)cc1	STAT3 inh-1 79.4 | STAT3 inh-2 83.7 | NFkB inh 2 32.9 | STAT1 inh 2 17.2
CCC(=O)N1CCN=C1SCc1cccc(C(F)(F)F)c1	none (no result: STAT3 inh-1, STAT3 activator, STAT1 inh)
CC(C)(C)C1C/C(=C/c2ccccn2)C(=O)/C(=C/c2ccccn2)C1 (configuration not stated)	STAT3 inh-1 48.2 | STAT3 inh-2 inactive | NFkB inh 2 52.1 | STAT1 inh 2 inactive
CCn1cc([N+](=O)[O-])c(C(=O)Nc2nc(-c3ccc(C)c(C)c3)c(C)s2)n1	STAT3 inh-1 44.9 | STAT3 inh-2 inactive | NFkB inh 2 inactive | STAT1 inh 2 inactive
O=C(Nc1nc(-c2ccc(S(=O)(=O)N3CCCCCC3)cc2)cs1)c1cccs1	none
Cc1cc(N=NC(=O)c2ccccc2)ccc1O	STAT3 inh-1 55.4 | STAT3 inh-2 inactive | NFkB inh 2 inactive | STAT1 inh 2 inactive
C=CC[n+]1c(/C=C2\C=Cc3cc(C)ccc3N2CC)ccc2ccccc21	STAT3 inh-1 88.5 | STAT3 inh-2 87.7 | NFkB inh 2 50.2 | STAT1 inh 2 26.4
CC1C/C(=C/c2ccccn2)C(=O)/C(=C/c2ccccn2)C1 (configuration not stated)	STAT3 inh-1 55.9 | STAT3 inh-2 inactive | NFkB inh 2 inactive | STAT1 inh 2 inactive
O=C(Nc1nc(-c2nc3ccccc3s2)cs1)c1ccc(S(=O)(=O)N2CCOCC2)cc1	none
Cc1ccc(C(=O)N2CCN(S(=O)(=O)c3ccccc3[N+](=O)[O-])CC2)o1	none
O=C(Nc1nc(-c2ccc(S(=O)(=O)N3CCCC3)cc2)cs1)c1cccs1	STAT3 inh-1 46.9 | STAT3 inh-2 inactive | NFkB inh 2 inactive | STAT1 inh 2 17.0
CCc1ccc(-c2cc(C)no2)cc1S(=O)(=O)N1CCN(c2ccc(F)cc2)CC1	none (no result: STAT3 inh-1, STAT3 activator, STAT1 inh)
OC(COCC1COc2ccccc2O1)CN1CCc2ccccc2C1 (configuration not stated)	none
Cc1cc(-n2c(C)cc(C(=O)CSc3nnc4sc5ccccc5n34)c2C)no1	none
